ChEMBL document CHEMBL1671864, “First assessment in humans of the safety, tolerability, pharmacokinetics, and ex vivo pharmacodynamic antimalarial activity of the new artemisinin derivative artemisone” (Antimicrob Agents Chemother, 2008)

Experiments:
[1] = Cmax in healthy human plasma at 20 mg, po administered as single ascending doses as solution during 10 hrs overnight fasting state; assay type: ADME, organism-based; set-up: dose 20 mg, route oral
Summary of the method: (§1)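 Healthy Caucasian male volunteers, single oral dose with 240 ml water after a 10-h overnight fast. Heparinised venous blood was drawn predose and at 0.25–14 h. Plasma was stored frozen. Parent drug and metabolites M1–M3 were measured by LC/MS-MS (MRM, deuterated internal standard). Noncompartmental analysis gave Cmax observed, t1/2 = 0.693/kel (terminal regression) and MRT = AUMC/AUC. Values are geometric means.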

[2] = Mean residence time in healthy human at 20 mg, po administered as single ascending doses as solution during 10 hrs overnight fasting state; assay type: ADME, organism-based; conditions: in vivo; summary of the method: as §1
[3] = AUC in healthy human plasma at 10 mg, po administered as single ascending doses as solution during 10 hrs overnight fasting state; assay type: ADME, organism-based; set-up: dose 10 mg, time < 10 hr, route oral
Summary of the method: (§2)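 Single ascending oral doses in healthy Caucasian men, given fasted (10-h overnight) with 240 ml water: 10, 20, 30 or 40 mg as oral solution, or 80 mg as IR tablets. Parent plasma levels by LC/MS-MS over 0.25–14 h. Noncompartmental analysis: kel by terminal-phase least-squares regression, AUC extrapolated to infinity, CL/F = dose/AUC, V/F = CL/F÷kel.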

[4] = Tmax in healthy human plasma at 40 mg, po administered as two 20 mg immediate release tablets daily for 3 days during 10 hrs overnight fasting state measured after 3 day; assay type: ADME, organism-based
Summary of the method: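 Healthy Caucasian men (8 active, 4 placebo per dose) dosed with tablets daily for 3 days after 10-h fast. Lithium-heparin plasma sampled predose and 0.25–14 h after day-1 and day-3 doses, stored frozen. Parent and M1–M3 quantified by LC/MS-MS in positive-ion MRM. Tmax taken directly from observed individual data.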

[5] = Half life in healthy human plasma at 40 mg, po administered as single ascending doses as solution during 10 hrs overnight fasting state; assay type: ADME, organism-based; summary of the method: as §1
[6] = Cmax in healthy human plasma at 40 mg, po administered as two 20 mg immediate release tablets daily for 3 days during 10 hrs overnight fasting state measured after 1 day; assay type: ADME, organism-based; set-up: dose 40 mg, route oral
Summary of the method: (§3)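 Healthy Caucasian males took tablets once daily for 3 days with 240 ml water after a 10-h fast. Heparinised blood was drawn predose and at 0.25–14 h after the first and last doses. Plasma parent drug and metabolites M1–M3 were measured by LC/MS-MS (MRM, deuterated internal standard). Noncompartmental analysis gave Cmax observed, t1/2 = 0.693/kel and MRT = AUMC/AUC. Values are geometric means.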

[7] = Half life in healthy human plasma at 20 mg, po administered as single ascending doses as solution during 10 hrs overnight fasting state; assay type: ADME, organism-based; summary of the method: as §1
[8] = Mean residence time in healthy human at 40 mg, po administered as two 20 mg immediate release tablets daily for 3 days during 10 hrs overnight fasting state measured after 3 day; assay type: ADME, organism-based; conditions: in vivo; summary of the method: as §3
[9] = AUC in healthy human plasma at 40 mg, po administered as two 20 mg immediate release tablets daily for 3 days during 10 hrs overnight fasting state measured after 3 day; assay type: ADME, organism-based; set-up: dose 40 mg, time < 10 hr, route oral
Summary of the method: (§4)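 Healthy Caucasian males took 40 mg (2×20-mg IR tablets) or 80 mg (4 tablets) orally daily for 3 days after a 10-h fast. Plasma parent drug was measured by LC/MS-MS from predose to 14 h after the first and third doses. Noncompartmental analysis: AUC by log-linear trapezoid extrapolated via kel, CL/F = dose/AUC, V/F = CL/F÷kel, geometric means.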

[10] = Apparent volume of distribution with respect to the bioavailability in healthy human at 40 mg, po administered as two 20 mg immediate release tablets daily for 3 days during 10 hrs overnight fasting state measured after 3 day; assay type: ADME, organism-based; conditions: in vivo, read-out: Vc/F; summary of the method: as §4
[11] = Tmax in healthy human plasma at 30 mg, po administered as single ascending doses as solution during 10 hrs overnight fasting state; assay type: ADME, organism-based
Summary of the method: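 Healthy Caucasian male volunteers, randomized within each dose group against placebo, given a single oral solution with 240 ml water after a 10-h overnight fast. Plasma sampled predose and at 0.25–14 h, quantified by LC/MS-MS (MRM, deuterated internal standard). Tmax read directly from individual noncompartmental concentration–time data.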

[12] = tested on: Homo sapiens; assay: Toxicity in healthy human assessed as occurrence of changes in electrocardiogram parameters at 40 mg, po administered daily for 3 days as two 20-mg immediate-release tablets during 10 hrs overnight fasting state; assay type: organism-based; conditions: in vivo
Summary of the method: (§5)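 Healthy Caucasian men received single ascending doses (10–40 mg solution, 80 mg tablets) or 3-day daily tablet courses, all fasting, with randomized placebo controls. Supine blood pressure, heart rate and resting 12-lead ECG were recorded before and after dosing.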

[13] = Cmax in healthy human plasma at 80 mg, po administered as four 20 mg immediate release tablets daily for 3 days during 10 hrs overnight fasting state measured after 1 day; assay type: ADME, organism-based; set-up: dose 80 mg, route oral; summary of the method: as §3
[14] = Half life in healthy human plasma at 10 mg, po administered as single ascending doses as solution during 10 hrs overnight fasting state; assay type: ADME, organism-based; summary of the method: as §1
[15] = Apparent oral clearance in healthy human at 10 mg, po administered as single ascending doses as solution during 10 hrs overnight fasting state; assay type: ADME, organism-based; conditions: in vivo; summary of the method: as §2
[16] = tested on: Plasma; assay: Ratio of Cmax in healthy human plasma at 80 mg, po administered as four 20 mg immediate release tablets daily for 3 days during 10 hrs overnight fasting state measured after 1 day to Cmax in healthy human plasma at 80 mg, po administered as four 20 mg immediate release tablets daily for 3 days during 10 hrs overnight fasting state measured after 3 day; assay type: ADME, organism-based; conditions: in vivo
Summary of the method: (§6)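 Healthy Caucasian men took tablets daily for 3 days with 240 ml water after 10-h fast. Plasma sampled 0.25–14 h after first and last doses, artemisone measured by LC/MS-MS. Accumulation ratio is Cmax or AUC0-∞ after last dose divided by that after first dose. Noncompartmental analysis, geometric means with 95% CI.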

[17] = Apparent volume of distribution with respect to the bioavailability in healthy human at 80 mg, po administered as four 20 mg immediate release tablets daily for 3 days during 10 hrs overnight fasting state measured after 1 day; assay type: ADME, organism-based; conditions: in vivo, read-out: Vc/F; summary of the method: as §4
[18] = Apparent oral clearance in healthy human at 80 mg, po administered as single immediate release tablets during 10 hrs overnight fasting state; assay type: ADME, organism-based; conditions: in vivo; summary of the method: as §2
[19] = Cmax in healthy human plasma at 10 mg, po administered as single ascending doses as solution during 10 hrs overnight fasting state; assay type: ADME, organism-based; set-up: dose 10 mg, route oral; summary of the method: as §1
[20] = tested on: Homo sapiens; assay: Toxicity in healthy human assessed as occurrence of changes in electrocardiogram parameters at 10 to 80 mg, po administered as single ascending doses during 10 hrs overnight fasting state; assay type: organism-based; conditions: in vivo; summary of the method: as §5
[21] = (§7) Apparent oral clearance in healthy human at 80 mg, po administered as four 20 mg immediate release tablets daily for 3 days during 10 hrs overnight fasting state measured after 3 day; assay type: ADME, organism-based; conditions: in vivo; summary of the method: as §4
[22] = tested on: Homo sapiens; assay: Toxicity in healthy human assessed as decrease in alanine aminotransferase level at 80 mg, po administered daily for 3 days as four 20-mg immediate-release tablets during 10 hrs overnight fasting state measured after 2 days last post treatment; assay type: organism-based; conditions: in vivo, 48 h
[23] = tested on: Plasma; assay: Ratio of AUC (0 to infinity) in healthy human plasma at 80 mg, po administered as four 20 mg immediate release tablets daily for 3 days during 10 hrs overnight fasting state measured after 1 day to AUC (0 to infinity) in healthy human plasma at 80 mg, po administered as four 20 mg immediate release tablets daily for 3 days during 10 hrs overnight fasting state measured after 3 day; assay type: ADME, organism-based; conditions: in vivo; summary of the method: as §6
[24] = Cmax in healthy human plasma at 40 mg, po administered as single ascending doses as solution during 10 hrs overnight fasting state; assay type: ADME, organism-based; set-up: dose 40 mg, route oral; summary of the method: as §1
[25] = as §7; assay type: ADME, organism-based; conditions: in vivo; summary of the method: as §4; remark: listed apart in the source

Structure (SMILES): C[C@H]1[C@H](N2CCS(=O)(=O)CC2)O[C@@H]2O[C@@]3(C)CC[C@H]4[C@H](C)CC[C@@H]1[C@@]24OO3 [ARTEMIFONE]
- Cmax [1]: 57.3 ng/mL
- MRT [2]: 1.79 h
- AUC at 10 h [3]: 29.5 ng·h/mL
- Tmax [4]: 1.13 h
- half-life [5]: 3.54 h
- Cmax [6]: 96.4 ng/mL
- half-life [7]: 3.48 h
- MRT [8]: 3.74 h
- AUC at 10 h [9]: 191 ng·h/mL
- Vd/F [10]: 16.1 L/kg
- Tmax [11]: 0.5 h
- Activity [12]: Non-toxic
- Cmax [13]: 155 ng/mL
- half-life [14]: 1.51 h
- CL/F [15]: 5640 mL/min
- Ratio [16]: 84%
- Vd/F [17]: 13 L/kg
- CL/F [18]: 4740 mL/min
- Cmax [19]: 40 ng/mL
- Activity [20]: Non-toxic
- CL/F [21]: 3950 mL/min
- Activity [22]: Non-toxic
- Ratio [23]: 98.3%
- Cmax [24]: 83 ng/mL
- CL/F [25]: 3950 mL/min
